GAA850 FXN act: activators of GAA850 frataxin (FXN) promoter. HEK293 lucGAA850 FXN promoter luciferase reporter, 24 h; percent of 10 µM SAHA response. activation, % at 6 µM. 360,000 compounds, 0.56% hits. AID 540364;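 active = activation above the average of all compounds screened plus 3 SD, cutoff fixed separately per campaign, cut at about 7.5% in these data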;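 also: 0% = DMSO wells and 100% = 10 µM SAHA wells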
CaV13 ICDI inh: Disruptors of the CACNA1D IQ motif to Ca2+-dependent inactivation inhibitor domain association, primary screening, Förster resonance energy transfer in intact living …; HEK cells, CFP/YFP FRET ICDI-IQ, plate reader, 10 min; percent FRET-ratio fall versus neutral wells; inhibition, % at 12.3 µM; 340,000 compounds, 0.098% hits;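 active = mean replicate inhibition of at least 30% and at least 1% of replicates passing that level; inconclusive = only one of the two criteria is met; inactive = neither criterion is met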;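 also: 0% = median of the neutral control wells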
GSIS activator: primary screen for activators of insulin secretion dependent on glucose, INS-1E cells, GLuc reporter luminescence | INS-1E GLuc reporter insulin secretion, 2-3 h | activation, % at 16.6 µM | 370,000 compounds, 0.61% hits;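 active = lowest replicate activation of at least 40%, so every replicate reaches that level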;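 also: 0% = median of neutral control wells and 100% = median of IBMX positive control wells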
Xi reactivation: reactivates the inactive X chromosome in mouse fibroblasts; XiGFP mouse fibroblasts, % GFP-positive cells imaging, 3 d; cells co-treated with 5-aza-dC sensitizer; scaled so ellipticine positive control = 100%; activation, % at 7.58 µM; 360,000 compounds, 0.055% hits;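 active = mean normalized replicate activation at least 10% and every replicate at or above 10%; inconclusive = only one of the two criteria met; inactive = mean below 10% and not all replicates reach 10%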;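 also: 0% = median of on-plate neutral control wells and 100% = ellipticine 6 µM median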
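Schedule: 3 d treatment, 15 min room-temperature fixation; system: 68-5-11 XiGFP fibroblast line; buffer or medium: DMEM plus 5-aza-dC sensitizer; control set: ellipticine 6 µM positive control; compound: one concentration, pinned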
Active calls of the source: *; ? = inconclusive; . = no result given; + = active, no number. Compounds with a hit are over-represented: about 1% of the library has one in this group of screens.

SMILES | GAA850 FXN act | CaV13 ICDI inh | GSIS activator | Xi reactivation
COc1ccc(CNC(=O)c2sc(=O)n(Cc3ccc(C)cc3)c2C)cc1OC | 0 | 55* | . | 0
CCNc1nc(C)nc2c1oc1ccccc12 | 0 | -5 | 67* | .
CC1=NN(C(N)=S)C(=O)C1N=Nc1ccccc1O (configuration not stated) | 3 | -21 | 4 | 0
COc1ccccc1-c1cn(CC[C@H]2CC[C@@H](NC(=O)C3CCC3)[C@H](CO)O2)nn1 | . | . | -5 | 0
CCCNC(=O)C1(C)CCN(C(=O)c2cccc(C(F)(F)F)c2)C1 (configuration not stated) | 2 | -5 | 45* | 0
CCOC(=O)C1=C(COC(=O)Cc2ccccc2F)NC(=O)NC1C (configuration not stated) | 2 | -7 | 42* | 0
CCN1C(=O)[C@H]2[C@H]3CN=C(SCc4ccc(OC)cc4)N3[C@@](CC)(C(=O)OC)[C@H]2C1=O | 0 | -5 | 10 | 0
Cc1ccc(N2C(=O)c3ccccc3C2(O)c2ccccc2)cc1 (configuration not stated) | -1 | -6 | . | 0
COc1ccc(C(=O)Nc2ccc3c(c2)C(=O)c2ccccc2C3=O)cc1OC | 3 | -6 | 62* | 0
COc1ccc(C(=O)/C=C2/c3ccccc3CC(C)(C)N2C)cc1OC | 4 | -3 | 41* | 0
CC(=O)Nc1nc(NCc2ccccc2Cl)n(-c2ccccc2)n1 | 4 | -19 | 77* | 0
F[B-](F)(F)COCc1ccccc1Br | 5 | -8 | 56* | 0
Cn1c(=O)[nH]c(=O)c2c1nc(N1CCCCC1)n2C/C=N/Nc1ccc(C(=O)O)cc1 | -4 | -5 | 49* | 1
CC(=O)N1CC(=O)N2[C@@H](CO)[C@H](c3ccc(-c4cccc(C(=O)N(C)C)c4)cc3)[C@@H]2C1 | . | . | 17 | 0
CCOc1ccc(C(=O)Nc2ccc(-c3nc4ccccc4[nH]3)cc2)cc1[N+](=O)[O-] | -4 | -6 | 102* | 0
CC(C)CCN1C(=O)CSCC1(C)C(=O)NC(C)C (configuration not stated) | . | -16 | 43* | 1
CN(C)c1cncc(C(=O)O)c1 | 0 | 3 | 63* | 0
COc1cccc(C#Cc2ccc3c(c2)O[C@H](CN(C)C)[C@@H](C)CN([C@H](C)CO)S3(=O)=O)c1 | . | . | 4 | -2
COc1ccc([C@@H]2[C@@H]3C(=O)N(C(C)(C)C)C(=O)[C@@H]3[C@]3(Cc4ccccc4)C(=O)N(c4cccc(F)c4)C(=O)N23)cc1 | -1 | -11 | -1 | 0
O=C(/C=C/c1ccc2c(c1)OCO2)Nc1nncs1 | 2 | -4 | 4 | 0
COCCNC(=O)c1ccc2c(c1)NC(=O)CS2 | 0 | -3 | 18 | .
CCC(=O)N1CCN(c2nnc(-c3ccccc3)c3ccccc23)CC1 | 1 | -20 | 24 | 0
COc1ccccc1CCn1cnc(-c2ccccc2OC)c1CC(C)C | . | -8 | 65* | 0
CCOC(=O)C1=C(COC(=O)/C=C/c2ccccc2F)NC(=O)NC1C (configuration not stated) | 1 | -6 | 21 | 0
CN1C(=O)c2cc(NC(=O)c3ccccc3F)ccc2OC[C@@H]2O[C@H](CC(=O)NCc3ccc4c(c3)OCO4)CC[C@H]21 | . | . | -21 | 0
SMILES | GAA850 FXN act | CaV13 ICDI inh | GSIS activator | Xi reactivation
COc1ccc(C(=O)c2ccc(OC)c(OC)c2)cc1 | 1 | -6 | 56* | .
COc1ccc2c3c([nH]c2c1)[C@H](CO)N(Cc1ccccc1F)CC31CN(CC2CC2)C1 | . | . | 7 | 0
C[C@@H]1CN([C@H](C)CO)C(=O)CCCn2nncc2CO[C@@H]1CN(C)C(=O)Nc1cccc(C(F)(F)F)c1 | . | . | -19 | 0
Cc1ccc(S(=O)(=O)N(C)C[C@H]2Oc3ccc(NS(=O)(=O)c4ccc(F)cc4)cc3C(=O)N([C@H](C)CO)C[C@@H]2C)cc1 | . | . | -15 | 0
CCS(=O)(=O)N1CC2(CN[C@H](CO)c3c2c2ccc(OC)cc2n3C)C1 | . | . | 8 | 0
CCCCC#Cc1ccc(C(=O)NNC(=O)Nc2ccccc2)o1 | -1 | -5 | 3 | 0
CC(=O)NCCc1cnc[nH]1 | 10* | . | 1 | .
COc1ccc(CCNC(=O)Cc2ccc3c(c2)OCO3)cc1OC | 0 | -5 | 102* | 0
CNC[C@@H]1Oc2c(NC(=O)Nc3ccc(OC)cc3)cccc2C(=O)N([C@@H](C)CO)C[C@H]1C | . | . | 10 | -1
COC(=O)c1cc(=O)n(C2CC2)c(=NC2CC2)s1 | 3 | -3 | 76* | .
CC(=O)c1cccc(Nc2ncnc3ccc(Br)cc23)c1 | -4 | -20 | 49* | 0
OCCN1CCSC1=S | -1 | -7 | 45* | 0
O=c1[nH]c2cc(Cl)ccc2n(CCNc2ncc(C(F)(F)F)cc2Cl)c1=O | -1 | . | 72* | .
Nc1c(-c2cccs2)cnc2c(-c3ccc(F)cc3)cnn12 | 6 | -13 | -16 | 0
C[C@H](CO)N1C[C@H](C)[C@H](CN(C)C(=O)C2CCC2)Oc2ncc(-c3ccccc3F)cc2C1=O | . | . | -7 | -1
COc1ccc(S(=O)(=O)N2CCc3ccccc3C2)cc1OC | 2 | -8 | 63* | .
CC(C)CCOP(=O)(c1ccccc1)c1ccccc1 | 2 | -7 | 64* | .
CNC(=O)C(=O)NCC1OCCCN1S(=O)(=O)c1ccc(F)cc1C (configuration not stated) | 0 | -9 | 44* | 0
COc1ccc(NC(=O)N2CC(=O)N3[C@@H](CO)[C@H](c4ccc(-c5ccccc5)cc4)[C@@H]3C2)cc1 | . | . | -18 | 0
O=C1C=CC(=O)N1c1ccccn1 | 0 | -6 | -19 | 0
Cc1cc(C)cc(Cn2c3ccc(NC(=S)NCc4ccccc4F)cc3c(=O)n2C)c1 | -1 | -5 | 56* | 0
O=C(Nc1ccc(F)cc1)Nc1cc(OCC(F)(F)F)cc(OCC(F)(F)F)c1 | -10 | -6 | 128* | 1
CO[C@@H]1CN(C)C(=O)c2ccc(NS(C)(=O)=O)cc2OC[C@@H](C)N(C(=O)C2CCCC2)C[C@@H]1C | . | . | 7 | 0
Cc1ccc(-c2nnn(CC(=O)N3CCN(c4nc5ccccc5s4)CC3)n2)cc1 | -1 | -5 | 211* | .
C[C@H]1CCCCO[C@H](CN(C)C(=O)c2ccccc2)[C@@H](C)CN([C@@H](C)CO)C(=O)c2cc(NC(=O)Nc3ccc4c(c3)OCO4)ccc2O1 | . | . | -15 | 0
CNC[C@@H]1OCCCC[C@@H](C)Oc2ccc(NC(=O)c3ccccc3)cc2C(=O)N([C@@H](C)CO)C[C@H]1C | . | . | 20 | 0
CC(=O)Oc1ccc(Cl)cc1/C=C/c1ccc2ccccc2n1 | 6 | -7 | 53* | .
O=C(CCN1CCOCC1)c1ccccc1 | 2 | -8 | 105* | .
CCOC(=O)c1cnc2ccc(OCC)cc2c1N1CCN(c2ccccc2)CC1 | 0 | -5 | 71* | .

From PubChem
